Test results published in ChEMBL document CHEMBL2021899, “Anti-AIDS agents 89. Identification of DCX derivatives as anti-HIV and chemosensitizing dual function agents to overcome P-gp-mediated drug resistance for AIDS therapy” (Bioorg Med Chem Lett, 2012).

Assays:
[1] = tested on: Human immunodeficiency virus; experiment: Antiviral activity against HIV/NL4-3 infected in human TZM-bl cells assessed as inhibition of viral replication after 48 hrs by luciferase reporter gene assay; format: functional, organism-based; settings: Human immunodeficiency virus 1, NL4-3, TZM-bl
[2] = tested on: KB; experiment: Reversal of p-glycoprotein-mediated multidrug resistance in human vincristine-resistance KB cells assessed as potentiation of vincristine-induced cytotoxicity at 4 uM after 48 hrs by SRB assay relative to verapamil; format: cell-based
How it was run: (§1)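 Vincristine-resistant, P-gp over-expressing KB-vin cells were exposed to vincristine alone or with co-treatment by the test agent, with verapamil as positive control. Vincristine GI50 was read by SRB assay. Fold value = GI50 (vincristine alone) / GI50 (vincristine + test agent). At least three independent experiments.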

[3] = Cytotoxicity against human TZM-bl cells after 48 hrs by CytoTox-GloTM assay; format: cell-based
[4] = tested on: KB; experiment: Reversal of p-glycoprotein-mediated multidrug resistance in human vincristine-resistance KB cells assessed as potentiation of vincristine-induced cytotoxicity at 4 uM after 48 hrs by SRB assay; format: cell-based; how it was run: as §1
[5] = tested on: KB; experiment: Cytotoxicity against human KB cells at 4 uM after 48 hrs by SRB assay; format: functional
[6] = tested on: KB; experiment: Ratio of GI50 for human vincristine-resistance KB cells to GI50 for wild type human KB cells; format: functional
[7] = molecular target: ATP-dependent translocase ABCB1 (Homo sapiens, UniProt P08183); experiment: Inhibition of p-glycoprotein-mediated doxorubicin efflux in human KB cells assessed as doxorubicin accumulation preincubated for 1 hr prior doxorubicin addition measured after 3 hrs by fluorometric assay; format: cell-based
ATP-dependent translocase ABCB1, sequence (P08183 whole entry): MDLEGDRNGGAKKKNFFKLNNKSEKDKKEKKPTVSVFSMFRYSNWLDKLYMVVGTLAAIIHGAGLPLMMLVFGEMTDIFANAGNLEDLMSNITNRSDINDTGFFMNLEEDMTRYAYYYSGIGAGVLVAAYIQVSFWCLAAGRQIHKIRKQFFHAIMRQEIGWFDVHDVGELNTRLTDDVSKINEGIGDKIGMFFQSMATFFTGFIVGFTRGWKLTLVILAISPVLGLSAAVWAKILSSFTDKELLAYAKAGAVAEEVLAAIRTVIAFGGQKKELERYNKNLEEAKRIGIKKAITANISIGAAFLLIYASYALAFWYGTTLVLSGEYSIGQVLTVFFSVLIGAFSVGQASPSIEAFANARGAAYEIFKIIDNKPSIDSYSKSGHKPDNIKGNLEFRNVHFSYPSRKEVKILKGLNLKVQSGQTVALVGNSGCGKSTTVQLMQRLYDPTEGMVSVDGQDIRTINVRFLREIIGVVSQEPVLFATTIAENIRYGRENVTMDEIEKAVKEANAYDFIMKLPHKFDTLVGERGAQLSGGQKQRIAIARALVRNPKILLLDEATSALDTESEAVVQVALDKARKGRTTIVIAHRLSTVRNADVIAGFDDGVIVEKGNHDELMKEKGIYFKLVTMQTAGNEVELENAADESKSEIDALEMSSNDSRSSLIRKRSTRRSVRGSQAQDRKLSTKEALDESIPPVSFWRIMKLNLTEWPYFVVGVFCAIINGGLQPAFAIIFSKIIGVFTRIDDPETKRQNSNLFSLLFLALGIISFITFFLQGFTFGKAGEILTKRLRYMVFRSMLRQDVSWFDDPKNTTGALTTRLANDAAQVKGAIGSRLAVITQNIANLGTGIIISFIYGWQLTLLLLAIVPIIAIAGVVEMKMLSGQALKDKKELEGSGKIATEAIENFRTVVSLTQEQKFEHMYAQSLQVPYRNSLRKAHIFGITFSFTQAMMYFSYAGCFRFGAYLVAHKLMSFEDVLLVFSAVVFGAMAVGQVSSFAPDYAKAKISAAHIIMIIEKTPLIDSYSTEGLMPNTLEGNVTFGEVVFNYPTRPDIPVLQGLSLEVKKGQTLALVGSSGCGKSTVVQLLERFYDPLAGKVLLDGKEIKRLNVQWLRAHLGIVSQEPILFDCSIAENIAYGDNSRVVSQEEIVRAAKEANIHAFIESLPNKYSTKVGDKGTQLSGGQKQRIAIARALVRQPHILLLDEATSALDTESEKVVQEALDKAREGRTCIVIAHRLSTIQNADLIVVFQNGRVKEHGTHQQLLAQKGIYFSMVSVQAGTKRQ
How it was run: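 KB-vin cells were seeded at 5 × 10³ per well and grown 72 h at 37 °C in 5% CO2, then washed. They were pretreated with sample or vehicle for 1 h, then doxorubicin was added to 10 final and incubated 3 h. Cells were washed in ice-cold PBS and lysed in 1% SDS/PBS; fluorescence was read at Ex 488/Em 580 nm. Value = fluorescence with compound / without, after control subtraction. Verapamil served as positive control.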

Structure (SMILES): COc1cc2c(c3oc4ccc(F)cc4c(=O)c13)[C@@H](OC(=O)[C@@]13CCC(C)(C(=O)O1)C3(C)C)[C@@H](OC(=O)[C@@]13CCC(C)(C(=O)O1)C3(C)C)C(C)(C)O2
- EC50 [1]: 100 nM
- fold change (FC) [2]: 20
- IC50 [3]: > 10000 nM
- fold change (FC) [4]: 1150

Structure (SMILES): COc1cc2c(c3oc4c(C)cccc4c(=O)c13)[C@@H](OC(=O)[C@@]13CCC(C)(C(=O)O1)C3(C)C)[C@@H](OC(=O)[C@@]13CCC(C)(C(=O)O1)C3(C)C)C(C)(C)O2
- EC50 [1]: 1520 nM
- fold change (FC) [2]: 20
- IC50 [3]: > 10000 nM
- fold change (FC) [4]: 1100

Structure (SMILES): CC[C@]1(O)C[C@H]2CN(CCc3c([nH]c4ccccc34)[C@@](C(=O)OC)(c3cc4c(cc3OC)N(C=O)[C@H]3[C@@](O)(C(=O)OC)[C@H](OC(C)=O)[C@]5(CC)C=CCN6CC[C@]43[C@@H]65)C2)C1 [VINCRISTINE]
- GI50 [5]: 2 nM
- RatioGI50 [6]: 1320

Structure (SMILES): Cc1cc(=O)c2c(C)cc3c(c2o1)[C@@H](OC(=O)[C@@]12CCC(C)(C(=O)O1)C2(C)C)[C@@H](OC(=O)[C@@]12CCC(C)(C(=O)O1)C2(C)C)C(C)(C)O3
- EC50 [1]: 36 nM
- fold change (FC) [2]: 20
- IC50 [3]: > 10000 nM
- fold change (FC) [4]: 910
- inhibition (INH) [7]: Active

Structure (SMILES): COc1cc2c(c3oc4c(F)cccc4c(=O)c13)[C@@H](OC(=O)[C@@]13CCC(C)(C(=O)O1)C3(C)C)[C@@H](OC(=O)[C@@]13CCC(C)(C(=O)O1)C3(C)C)C(C)(C)O2
- EC50 [1]: 230 nM
- IC50 [3]: > 10000 nM
- fold change (FC) [4]: 880

Structure (SMILES): COc1ccc2oc3c4c(cc(OC)c3c(=O)c2c1)OC(C)(C)[C@H](OC(=O)[C@@]12CCC(C)(C(=O)O1)C2(C)C)[C@@H]4OC(=O)[C@@]12CCC(C)(C(=O)O1)C2(C)C
- EC50 [1]: 121 nM
- IC50 [3]: > 10000 nM
- fold change (FC) [4]: 343

Structure (SMILES): COc1cc2c(c3oc4ccc(C)cc4c(=O)c13)[C@@H](OC(=O)[C@@]13CCC(C)(C(=O)O1)C3(C)C)[C@@H](OC(=O)[C@@]13CCC(C)(C(=O)O1)C3(C)C)C(C)(C)O2
- EC50 [1]: 65 nM
- IC50 [3]: > 10000 nM
- fold change (FC) [4]: 388

Structure (SMILES): COc1cc(C)c2c(=O)c3c(OC)cc4c(c3oc2c1)[C@@H](OC(=O)[C@@]12CCC(C)(C(=O)O1)C2(C)C)[C@@H](OC(=O)[C@@]12CCC(C)(C(=O)O1)C2(C)C)C(C)(C)O4
- EC50 [1]: 140 nM
- IC50 [3]: > 10000 nM
- fold change (FC) [4]: 518

Structure (SMILES): COc1c(Br)c2c(c3oc4ccccc4c(=O)c13)[C@@H](OC(=O)[C@@]13CCC(C)(C(=O)O1)C3(C)C)[C@@H](OC(=O)[C@@]13CCC(C)(C(=O)O1)C3(C)C)C(C)(C)O2
- fold change (FC) [2]: 20
- IC50 [3]: > 10000 nM
- fold change (FC) [4]: 1650

Structure (SMILES): CC1(C)Oc2cc(O)c3c(=O)c4ccccc4oc3c2[C@@H](OC(=O)[C@@]23CCC(C)(C(=O)O2)C3(C)C)[C@H]1OC(=O)[C@@]12CCC(C)(C(=O)O1)C2(C)C
- IC50 [3]: > 10000 nM
- fold change (FC) [4]: < 24

Structure (SMILES): COc1ccc(CCN(C)CCCC(C#N)(c2ccc(OC)c(OC)c2)C(C)C)cc1OC (stereo unspecified)
- fold change (FC) [4]: 60

Structure (SMILES): COc1ccc2c(=O)c3c(OC)cc4c(c3oc2c1)[C@@H](OC(=O)[C@@]12CCC(C)(C(=O)O1)C2(C)C)[C@@H](OC(=O)[C@@]12CCC(C)(C(=O)O1)C2(C)C)C(C)(C)O4
- EC50 [1]: 362 nM
- IC50 [3]: > 10000 nM
- fold change (FC) [4]: 98

Structure (SMILES): COc1cccc2c(=O)c3c(OC)cc4c(c3oc12)[C@@H](OC(=O)[C@@]12CCC(C)(C(=O)O1)C2(C)C)[C@@H](OC(=O)[C@@]12CCC(C)(C(=O)O1)C2(C)C)C(C)(C)O4
- fold change (FC) [2]: 20
- IC50 [3]: > 10000 nM
- fold change (FC) [4]: 1020

Structure (SMILES): CC1(C)Oc2ccc3c(=O)c4ccccc4oc3c2[C@@H](OC(=O)[C@@]23CCC(C)(C(=O)O2)C3(C)C)[C@H]1OC(=O)[C@@]12CCC(C)(C(=O)O1)C2(C)C
- EC50 [1]: 308 nM
- fold change (FC) [2]: 20
- IC50 [3]: > 10000 nM
- fold change (FC) [4]: 1260

Structure (SMILES): COc1cc2c(c3oc4cc(Br)ccc4c(=O)c13)[C@@H](OC(=O)[C@@]13CCC(C)(C(=O)O1)C3(C)C)[C@@H](OC(=O)[C@@]13CCC(C)(C(=O)O1)C3(C)C)C(C)(C)O2
- IC50 [3]: > 10000 nM
- fold change (FC) [4]: 264

Structure (SMILES): COc1cc2c(c3oc4ccccc4c(=O)c13)[C@@H](OC(=O)[C@@]13CCC(C)(C(=O)O1)C3(C)C)[C@@H](OC(=O)[C@@]13CCC(C)(C(=O)O1)C3(C)C)C(C)(C)O2
- EC50 [1]: 63 nM
- IC50 [3]: > 10000 nM
- fold change (FC) [4]: 776
- inhibition (INH) [7]: Active

Structure (SMILES): CCc1cc(=O)c2c(C)cc3c(c2o1)[C@@H](OC(=O)[C@@]12CCC(C)(C(=O)O1)C2(C)C)[C@@H](OC(=O)[C@@]12CCC(C)(C(=O)O1)C2(C)C)C(C)(C)O3
- EC50 [1]: 100 nM
- IC50 [3]: > 10000 nM
- fold change (FC) [4]: 677
- inhibition (INH) [7]: Active

Structure (SMILES): CCc1cc(=O)c2ccc3c(c2o1)[C@@H](OC(=O)[C@@]12CCC(C)(C(=O)O1)C2(C)C)[C@@H](OC(=O)[C@@]12CCC(C)(C(=O)O1)C2(C)C)C(C)(C)O3
- EC50 [1]: 70 nM
- IC50 [3]: > 10000 nM
- fold change (FC) [4]: 132

Structure (SMILES): Cc1cc(=O)c2ccc3c(c2o1)[C@@H](OC(=O)[C@@]12CCC(C)(C(=O)O1)C2(C)C)[C@@H](OC(=O)[C@@]12CCC(C)(C(=O)O1)C2(C)C)C(C)(C)O3
- EC50 [1]: 100 nM
- IC50 [3]: > 10000 nM
- fold change (FC) [4]: 88

Structure (SMILES): COc1cc2c(c3oc4cc(C)ccc4c(=O)c13)[C@@H](OC(=O)[C@@]13CCC(C)(C(=O)O1)C3(C)C)[C@@H](OC(=O)[C@@]13CCC(C)(C(=O)O1)C3(C)C)C(C)(C)O2
- EC50 [1]: 95 nM
- IC50 [3]: > 10000 nM
- fold change (FC) [4]: 352

Structure (SMILES): COc1cc2c(c3oc4cccc(C)c4c(=O)c13)[C@@H](OC(=O)[C@@]13CCC(C)(C(=O)O1)C3(C)C)[C@@H](OC(=O)[C@@]13CCC(C)(C(=O)O1)C3(C)C)C(C)(C)O2
- EC50 [1]: 150 nM
- fold change (FC) [2]: 20
- IC50 [3]: > 10000 nM
- fold change (FC) [4]: 1390
